# Where “and” joins values, the source holds several entries; their conditions need not be identical. Identical values can stand only once.
# System: Fibroblast
# Assay: Multiplex assay against human fibroblast
# Assay type: toxicity, cell-based
# Conditions: number of replicates 2
# In short: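 Hoechst33342, BioTracker Green Microtubule Cytoskeleton Dye, MitoTracker Red and Annexin V Alexa Fluor 680 were added to live cells at seeding, and imaging on a CQ1 microscope at 37°C and 5% CO2 followed compound addition. Gating by CellPathfinder machine learning separated cells into Hoechst high-intensity objects or normal cells, then normal cells into healthy, pyknosed or fragmented nuclei, then pyknosed cells into mitotic or apoptotic. Per cents of healthy-nucleus cells are reported for the tubulin, mitochondrial-mass and membrane-permeability phenotypes.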
# [1] = 12 h, 1 µM, compound concentration 1 uM
# [2] = 12 h, 10 µM, compound concentration 10 uM
# [3] = 24 h, 1 µM, compound concentration 1 uM
# [4] = 24 h, 10 µM, compound concentration 10 uM
# [5] = 48 h, 1 µM, compound concentration 1 uM
# [6] = 48 h, 10 µM, compound concentration 10 uM
smiles,measurement,setting,value
COc1ccncc1C(=O)NC(=O)Nc1ccc(-c2ccccc2)c(C(F)(F)F)c1,Population Apoptotic (%),[1],43% and 32%
same,Population Fragmented Nuclei (%),[1],7% and 12%
same,Population Healthy Nuclei (%),[1],73% and 71%
same,Population Hoechst High Intensity Objects (%),[1],0%
same,Population Membrane Permeable-Phenotype (%),[1],5% and 3%
same,Population Mitochondria Different-Phenotype (%),[1],1% and 2%
same,Population Mitotic Cells (%),[1],56% and 67%
same,Population Normal (%),[1],99% and 100%
same,Population Pyknosed Nuclei (%),[1],19% and 15%
same,Population Tubulin-Different-Phenotype (%),[1],6% and 5%
same,Total Cell Count,[1],158 and 217
same,Population Apoptotic (%),[2],38% and 50%
same,Population Fragmented Nuclei (%),[2],8% and 16%
same,Population Healthy Nuclei (%),[2],69%
same,Population Hoechst High Intensity Objects (%),[2],0%
same,Population Membrane Permeable-Phenotype (%),[2],9% and 5%
same,Population Mitochondria Different-Phenotype (%),[2],2%
same,Population Mitotic Cells (%),[2],61% and 50%
same,Population Normal (%),[2],100%
same,Population Pyknosed Nuclei (%),[2],22% and 13%
same,Population Tubulin-Different-Phenotype (%),[2],22% and 16%
same,Total Cell Count,[2],213 and 202
same,Population Apoptotic (%),[3],59% and 44%
same,Population Fragmented Nuclei (%),[3],19% and 15%
same,Population Healthy Nuclei (%),[3],61% and 68%
same,Population Hoechst High Intensity Objects (%),[3],0%
same,Population Membrane Permeable-Phenotype (%),[3],4% and 6%
same,Population Mitochondria Different-Phenotype (%),[3],1% and 2%
same,Population Mitotic Cells (%),[3],40% and 55%
same,Population Normal (%),[3],100%
same,Population Pyknosed Nuclei (%),[3],19% and 16%
same,Population Tubulin-Different-Phenotype (%),[3],12% and 10%
same,Total Cell Count,[3],189 and 219
same,Population Apoptotic (%),[4],46% and 65%
same,Population Fragmented Nuclei (%),[4],10% and 18%
same,Population Healthy Nuclei (%),[4],66% and 70%
same,Population Hoechst High Intensity Objects (%),[4],0%
same,Population Membrane Permeable-Phenotype (%),[4],6% and 4%
same,Population Mitochondria Different-Phenotype (%),[4],0% and 2%
same,Population Mitotic Cells (%),[4],53% and 34%
same,Population Normal (%),[4],100%
same,Population Pyknosed Nuclei (%),[4],22% and 11%
same,Population Tubulin-Different-Phenotype (%),[4],19% and 12%
same,Total Cell Count,[4],215 and 203
same,Population Apoptotic (%),[5],75% and 63%
same,Population Fragmented Nuclei (%),[5],13% and 16%
same,Population Healthy Nuclei (%),[5],69% and 74%
same,Population Hoechst High Intensity Objects (%),[5],0%
same,Population Membrane Permeable-Phenotype (%),[5],4% and 7%
same,Population Mitochondria Different-Phenotype (%),[5],0%
same,Population Mitotic Cells (%),[5],25% and 36%
same,Population Normal (%),[5],100% and 99%
same,Population Pyknosed Nuclei (%),[5],16% and 9%
same,Population Tubulin-Different-Phenotype (%),[5],4% and 6%
same,Total Cell Count,[5],173 and 239
same,Population Apoptotic (%),[6],66%
same,Population Fragmented Nuclei (%),[6],9% and 16%
same,Population Healthy Nuclei (%),[6],79% and 77%
same,Population Hoechst High Intensity Objects (%),[6],0%
same,Population Membrane Permeable-Phenotype (%),[6],9% and 1%
same,Population Mitochondria Different-Phenotype (%),[6],0% and 1%
same,Population Mitotic Cells (%),[6],33%
same,Population Normal (%),[6],100%
same,Population Pyknosed Nuclei (%),[6],10% and 6%
same,Population Tubulin-Different-Phenotype (%),[6],11% and 4%
same,Total Cell Count,[6],221 and 197
CSc1cc2c(cc1C(F)(F)F)N(C(=O)Nc1cccnc1)CC2,Population Apoptotic (%),[1],50% and 34%
same,Population Fragmented Nuclei (%),[1],9% and 17%
same,Population Healthy Nuclei (%),[1],75% and 64%
same,Population Hoechst High Intensity Objects (%),[1],0%
same,Population Membrane Permeable-Phenotype (%),[1],6% and 2%
same,Population Mitochondria Different-Phenotype (%),[1],0% and 2%
same,Population Mitotic Cells (%),[1],50% and 65%
same,Population Normal (%),[1],100%
same,Population Pyknosed Nuclei (%),[1],15% and 17%
same,Population Tubulin-Different-Phenotype (%),[1],5% and 10%
same,Total Cell Count,[1],144 and 180
same,Population Apoptotic (%),[2],22% and 26%
same,Population Fragmented Nuclei (%),[2],4% and 13%
same,Population Healthy Nuclei (%),[2],84% and 71%
same,Population Hoechst High Intensity Objects (%),[2],0%
same,Population Membrane Permeable-Phenotype (%),[2],2% and 5%
same,Population Mitochondria Different-Phenotype (%),[2],0%
same,Population Mitotic Cells (%),[2],77% and 73%
same,Population Normal (%),[2],100%
same,Population Pyknosed Nuclei (%),[2],11% and 15%
same,Population Tubulin-Different-Phenotype (%),[2],8% and 2%
same,Total Cell Count,[2],162 and 152
same,Population Apoptotic (%),[3],42% and 51%
same,Population Fragmented Nuclei (%),[3],5% and 14%
same,Population Healthy Nuclei (%),[3],80% and 65%
same,Population Hoechst High Intensity Objects (%),[3],0%
same,Population Membrane Permeable-Phenotype (%),[3],1% and 4%
same,Population Mitochondria Different-Phenotype (%),[3],0%
same,Population Mitotic Cells (%),[3],57% and 48%
same,Population Normal (%),[3],100% and 99%
same,Population Pyknosed Nuclei (%),[3],13% and 20%
same,Population Tubulin-Different-Phenotype (%),[3],9% and 11%
same,Total Cell Count,[3],142 and 185
same,Population Apoptotic (%),[4],20% and 33%
same,Population Fragmented Nuclei (%),[4],9% and 15%
same,Population Healthy Nuclei (%),[4],81% and 73%
same,Population Hoechst High Intensity Objects (%),[4],0%
same,Population Membrane Permeable-Phenotype (%),[4],4% and 3%
same,Population Mitochondria Different-Phenotype (%),[4],0%
same,Population Mitotic Cells (%),[4],80% and 66%
same,Population Normal (%),[4],100%
same,Population Pyknosed Nuclei (%),[4],8% and 11%
same,Population Tubulin-Different-Phenotype (%),[4],9% and 3%
same,Total Cell Count,[4],173 and 156
same,Population Apoptotic (%),[5],55% and 70%
same,Population Fragmented Nuclei (%),[5],14% and 16%
same,Population Healthy Nuclei (%),[5],73% and 70%
same,Population Hoechst High Intensity Objects (%),[5],0%
same,Population Membrane Permeable-Phenotype (%),[5],5% and 8%
same,Population Mitochondria Different-Phenotype (%),[5],0%
same,Population Mitotic Cells (%),[5],44% and 29%
same,Population Normal (%),[5],99% and 100%
same,Population Pyknosed Nuclei (%),[5],11% and 12%
same,Population Tubulin-Different-Phenotype (%),[5],4% and 7%
same,Total Cell Count,[5],158 and 187
same,Population Apoptotic (%),[6],54% and 46%
same,Population Fragmented Nuclei (%),[6],7% and 14%
same,Population Healthy Nuclei (%),[6],86% and 76%
same,Population Hoechst High Intensity Objects (%),[6],0%
same,Population Membrane Permeable-Phenotype (%),[6],3% and 2%
same,Population Mitochondria Different-Phenotype (%),[6],0%
same,Population Mitotic Cells (%),[6],45% and 53%
same,Population Normal (%),[6],100%
same,Population Pyknosed Nuclei (%),[6],5% and 9%
same,Population Tubulin-Different-Phenotype (%),[6],4% and 3%
same,Total Cell Count,[6],188 and 164
CCN(CC)C/C=C/C(=O)Nc1cc2c(Nc3ccc(F)c(Cl)c3)ncnc2cc1OCC1CC1,Population Apoptotic (%),[1],48% and 35%
same,Population Fragmented Nuclei (%),[1],14% and 17%
same,Population Healthy Nuclei (%),[1],62% and 55%
same,Population Hoechst High Intensity Objects (%),[1],0%
same,Population Membrane Permeable-Phenotype (%),[1],10% and 15%
same,Population Mitochondria Different-Phenotype (%),[1],2% and 4%
same,Population Mitotic Cells (%),[1],51% and 65%
same,Population Normal (%),[1],100%
same,Population Pyknosed Nuclei (%),[1],22% and 26%
same,Population Tubulin-Different-Phenotype (%),[1],61% and 56%
same,Total Cell Count,[1],189 and 225
same,Population Apoptotic (%),[2],63% and 58%
same,Population Fragmented Nuclei (%),[2],19% and 20%
same,Population Healthy Nuclei (%),[2],47% and 51%
same,Population Hoechst High Intensity Objects (%),[2],0%
same,Population Membrane Permeable-Phenotype (%),[2],25% and 20%
same,Population Mitotic Cells (%),[2],36% and 41%
same,Population Normal (%),[2],100%
same,Population Pyknosed Nuclei (%),[2],33% and 27%
same,Population Tubulin-Different-Phenotype (%),[2],92% and 87%
same,Total Cell Count,[2],209 and 264
same,Population Apoptotic (%),[3],52% and 62%
same,Population Fragmented Nuclei (%),[3],17% and 20%
same,Population Healthy Nuclei (%),[3],60% and 64%
same,Population Hoechst High Intensity Objects (%),[3],1% and 0%
same,Population Membrane Permeable-Phenotype (%),[3],2% and 4%
same,Population Mitochondria Different-Phenotype (%),[3],7% and 12%
same,Population Mitotic Cells (%),[3],47% and 37%
same,Population Normal (%),[3],98% and 100%
same,Population Pyknosed Nuclei (%),[3],22% and 15%
same,Population Tubulin-Different-Phenotype (%),[3],75% and 62%
same,Total Cell Count,[3],192 and 231
same,Population Apoptotic (%),[4],91% and 85%
same,Population Fragmented Nuclei (%),[4],13% and 8%
same,Population Healthy Nuclei (%),[4],13% and 19%
same,Population Hoechst High Intensity Objects (%),[4],0%
same,Population Membrane Permeable-Phenotype (%),[4],14% and 16%
same,Population Mitochondria Different-Phenotype (%),[4],71% and 56%
same,Population Mitotic Cells (%),[4],8% and 14%
same,Population Normal (%),[4],99%
same,Population Pyknosed Nuclei (%),[4],72% and 71%
same,Population Tubulin-Different-Phenotype (%),[4],95% and 89%
same,Total Cell Count,[4],154 and 190
same,Population Apoptotic (%),[5],73% and 53%
same,Population Fragmented Nuclei (%),[5],28% and 25%
same,Population Healthy Nuclei (%),[5],59% and 63%
same,Population Hoechst High Intensity Objects (%),[5],0%
same,Population Membrane Permeable-Phenotype (%),[5],3% and 1%
same,Population Mitochondria Different-Phenotype (%),[5],10% and 8%
same,Population Mitotic Cells (%),[5],26% and 46%
same,Population Normal (%),[5],100% and 99%
same,Population Pyknosed Nuclei (%),[5],12% and 11%
same,Population Tubulin-Different-Phenotype (%),[5],68% and 45%
same,Total Cell Count,[5],210 and 233
same,Population Apoptotic (%),[6],92% and 94%
same,Population Fragmented Nuclei (%),[6],22% and 28%
same,Population Healthy Nuclei (%),[6],10% and 21%
same,Population Hoechst High Intensity Objects (%),[6],0%
same,Population Membrane Permeable-Phenotype (%),[6],41% and 38%
same,Population Mitochondria Different-Phenotype (%),[6],29% and 19%
same,Population Mitotic Cells (%),[6],7% and 5%
same,Population Normal (%),[6],100%
same,Population Pyknosed Nuclei (%),[6],67% and 49%
same,Population Tubulin-Different-Phenotype (%),[6],47% and 93%
same,Total Cell Count,[6],168 and 145

# — ChEMBL document CHEMBL5303300, “EUbOPEN Chemogenomics Library - Multiplex” (2023)
